Test system: SF-295
Assay: Anticancer activity against human SF295 cells assessed as cell growth at 10^-5 M after 48 hrs by SRB assay
Format: functional
Settings: SF-295, 48 h, read-out: Activity

Compound	growth at 10 µM [%]
COc1cccc(-c2nc3sccn3c2-c2ccnc(NCCNC(=O)c3cc(N4CCOCC4)cc(C(F)(F)F)c3)n2)c1	83.7

Test system: SK-MEL-28
Assay: Anticancer activity against human SK-MEL-28 cells assessed as cell growth at 10^-5 M after 48 hrs by SRB assay
Format: functional
Settings: SK-MEL-28, 48 h, read-out: Activity

Compound	growth at 10 µM [%]
COc1cccc(-c2nc3sccn3c2-c2ccnc(NCCNC(=O)c3cc(N4CCOCC4)cc(C(F)(F)F)c3)n2)c1	88.2

Test system: MDA-MB-468
Assay: Anticancer activity against human MDA-MB-468 cells assessed as cell growth at 10^-5 M after 48 hrs by SRB assay
Format: functional
Settings: MDA-MB-468, 48 h, read-out: Activity

Compound	growth at 10 µM [%]
COc1cccc(-c2nc3sccn3c2-c2ccnc(NCCNC(=O)c3cc(N4CCOCC4)cc(C(F)(F)F)c3)n2)c1	98.1

Test system: IGROV-1
Assay: Anticancer activity against human IGROV1 cells assessed as cell growth at 10^-5 M after 48 hrs by SRB assay
Format: functional
Settings: IGROV-1, 48 h, read-out: Activity
How it was run: (§1)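 NCI-60 single-dose screen at one concentration. Cells grown in RPMI 1640 with 5% FBS and 2 mM L-glutamine, plated at 5000–40,000 cells/well, and pre-incubated 24 h at 37 °C in 5% CO2 before DMSO-dissolved drug was added. Cells fixed with TCA, SRB-stained, absorbance read at 515 nm. Percent growth calculated against time-zero and untreated control plates.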

Compound	growth at 10 µM [%]
COc1cccc(-c2nc3sccn3c2-c2ccnc(NCCNC(=O)c3cc(N4CCOCC4)cc(C(F)(F)F)c3)n2)c1	67.5

Test system: NCI-H460
Assay: Anticancer activity against human NCI-H460 cells assessed as cell growth at 10^-5 M after 48 hrs by SRB assay
Format: functional
Settings: NCI-H460, 48 h, read-out: Activity

Compound	growth at 10 µM [%]
COc1cccc(-c2nc3sccn3c2-c2ccnc(NCCNC(=O)c3cc(N4CCOCC4)cc(C(F)(F)F)c3)n2)c1	95.6

Test system: SR
Assay: Anticancer activity against human SR cells assessed as cell growth at 10^-5 M after 48 hrs by SRB assay
Format: functional
Settings: read-out: Activity
How it was run: (§2)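 NCI-60 single-dose screen: cells in RPMI 1640 with 5% FBS and 2 mM L-glutamine, plated at 5000–40,000 cells/well by doubling time, and preincubated 24 h at 37 °C. Compound given at one concentration from DMSO stock. Cells TCA-fixed and SRB-stained, absorbance at 515 nm. Percent growth relative to time-zero and untreated controls; inhibition % = 100 − growth %.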

Compound	growth at 10 µM [%]
COc1cccc(-c2nc3sccn3c2-c2ccnc(NCCNC(=O)c3cc(N4CCOCC4)cc(C(F)(F)F)c3)n2)c1	80.7

Test system: RXF 393
Assay: Anticancer activity against human RXF393 cells assessed as cell growth at 10^-5 M after 48 hrs by SRB assay
Format: functional
Settings: RXF 393, 48 h, read-out: Activity

Compound	growth at 10 µM [%]
COc1cccc(-c2nc3sccn3c2-c2ccnc(NCCNC(=O)c3cc(N4CCOCC4)cc(C(F)(F)F)c3)n2)c1	72.6

Test system: K562
Assay: Anticancer activity against human K562 cells assessed as cell growth at 10^-5 M after 48 hrs by SRB assay
Format: functional
Settings: K562, 48 h, read-out: Activity
How it was run: as §1

Compound	growth at 10 µM [%]
COc1cccc(-c2nc3sccn3c2-c2ccnc(NCCNC(=O)c3cc(N4CCOCC4)cc(C(F)(F)F)c3)n2)c1	90.1

Test system: SK-MEL-5
Assay: Anticancer activity against human SK-MEL-5 cells assessed as cell growth at 10^-5 M after 48 hrs by SRB assay
Format: functional
Settings: SK-MEL-5, 48 h, read-out: Activity

Compound	growth at 10 µM [%]
COc1cccc(-c2nc3sccn3c2-c2ccnc(NCCNC(=O)c3cc(N4CCOCC4)cc(C(F)(F)F)c3)n2)c1	66.2

Test system: NCI/ADR-RES
Assay: Anticancer activity against human NCI/ADR-RES cells assessed as cell growth at 10^-5 M after 48 hrs by SRB assay
Format: functional
Settings: read-out: Activity

Compound	growth at 10 µM [%]
COc1cccc(-c2nc3sccn3c2-c2ccnc(NCCNC(=O)c3cc(N4CCOCC4)cc(C(F)(F)F)c3)n2)c1	76.5

Test system: UACC-257
Assay: Anticancer activity against human UACC257 cells assessed as cell growth at 10^-5 M after 48 hrs by SRB assay
Format: functional
Settings: UACC-257, 48 h, read-out: Activity
How it was run: as §2

Compound	growth at 10 µM [%]
COc1cccc(-c2nc3sccn3c2-c2ccnc(NCCNC(=O)c3cc(N4CCOCC4)cc(C(F)(F)F)c3)n2)c1	89.5

Test system: SN12C
Assay: Anticancer activity against human SN12C cells assessed as cell growth at 10^-5 M after 48 hrs by SRB assay
Format: functional
Settings: read-out: Activity

Compound	growth at 10 µM [%]
COc1cccc(-c2nc3sccn3c2-c2ccnc(NCCNC(=O)c3cc(N4CCOCC4)cc(C(F)(F)F)c3)n2)c1	89.3

Test system: HCC 2998
Assay: Anticancer activity against human HCC2998 cells assessed as cell growth at 10^-5 M after 48 hrs by SRB assay
Format: functional
Settings: HCC 2998, 48 h, read-out: Activity
How it was run: as §1

Compound	growth at 10 µM [%]
COc1cccc(-c2nc3sccn3c2-c2ccnc(NCCNC(=O)c3cc(N4CCOCC4)cc(C(F)(F)F)c3)n2)c1	98.7

Test system: A549
Assay: Anticancer activity against human A549 cells assessed as cell growth at 10^-5 M after 48 hrs by SRB assay
Format: functional
Settings: A549, 48 h, read-out: Activity
How it was run: as §1

Compound	growth at 10 µM [%]
COc1cccc(-c2nc3sccn3c2-c2ccnc(NCCNC(=O)c3cc(N4CCOCC4)cc(C(F)(F)F)c3)n2)c1	82.2

Test system: HL-60(TB)
Assay: Anticancer activity against human HL-60(TB) cells assessed as cell growth at 10^-5 M after 48 hrs by SRB assay
Format: functional
Settings: HL-60, 48 h, read-out: Activity
How it was run: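 NCI-60 single-dose screen. Cells in RPMI 1640 with 5% FBS and 2 mM L-glutamine were plated at 5000–40,000 cells/well and preincubated 24 h at 37 °C before one compound concentration. Time-zero plates were TCA-fixed at drug addition. For suspension cells, settled cells were fixed with cold TCA, then SRB-stained and read at 515 nm. Percent growth was calculated from time-zero, control and treated absorbances.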

Compound	growth at 10 µM [%]
COc1cccc(-c2nc3sccn3c2-c2ccnc(NCCNC(=O)c3cc(N4CCOCC4)cc(C(F)(F)F)c3)n2)c1	113

Test system: PC-3
Assay: Anticancer activity against human PC3 cells assessed as cell growth at 10^-5 M after 48 hrs by SRB assay
Format: functional
Settings: PC-3, 48 h, read-out: Activity

Compound	growth at 10 µM [%]
COc1cccc(-c2nc3sccn3c2-c2ccnc(NCCNC(=O)c3cc(N4CCOCC4)cc(C(F)(F)F)c3)n2)c1	66.3

Test system: MOLT-4
Assay: Anticancer activity against human MOLT4 cells assessed as cell growth at 10^-5 M after 48 hrs by SRB assay
Format: functional
Settings: MOLT-4, 48 h, read-out: Activity

Compound	growth at 10 µM [%]
COc1cccc(-c2nc3sccn3c2-c2ccnc(NCCNC(=O)c3cc(N4CCOCC4)cc(C(F)(F)F)c3)n2)c1	60

Test system: UACC-62
Assay: Anticancer activity against human UACC62 cells assessed as cell growth at 10^-5 M after 48 hrs by SRB assay
Format: functional
Settings: UACC-62, 48 h, read-out: Activity
How it was run: as §2

Compound	growth at 10 µM [%]
COc1cccc(-c2nc3sccn3c2-c2ccnc(NCCNC(=O)c3cc(N4CCOCC4)cc(C(F)(F)F)c3)n2)c1	50.9

Test system: COLO 205
Assay: Anticancer activity against human COLO205 cells assessed as cell growth at 10^-5 M after 48 hrs by SRB assay
Format: functional
Settings: COLO 205, 48 h, read-out: Activity
How it was run: as §1

Compound	growth at 10 µM [%]
COc1cccc(-c2nc3sccn3c2-c2ccnc(NCCNC(=O)c3cc(N4CCOCC4)cc(C(F)(F)F)c3)n2)c1	73.3

Test system: MDA-MB-435
Assay: Anticancer activity against human MDA-MB-435 cells assessed as cell growth at 10^-5 M after 48 hrs by SRB assay
Format: functional
Settings: MDA-MB-435, 48 h, read-out: Activity

Compound	growth at 10 µM [%]
COc1cccc(-c2nc3sccn3c2-c2ccnc(NCCNC(=O)c3cc(N4CCOCC4)cc(C(F)(F)F)c3)n2)c1	62.8

Test system: CAKI-1
Assay: Anticancer activity against human Caki1 cells assessed as cell growth at 10^-5 M after 48 hrs by SRB assay
Format: functional
Settings: CAKI-1, 48 h, read-out: Activity
How it was run: as §1

Compound	growth at 10 µM [%]
COc1cccc(-c2nc3sccn3c2-c2ccnc(NCCNC(=O)c3cc(N4CCOCC4)cc(C(F)(F)F)c3)n2)c1	83

Test system: not listed separately
Assay: Antiproliferative activity against human A375P cells after 48 hrs by MTT assay
Format: functional, cell-based
Settings: not given
How it was run: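 A375P cells in DMEM with 10% FBS at 37 °C, 5% CO2. Seeded at 5×10³ cells/well, held 24 h, then treated with 12-point 3-fold serial dilutions for 48 h. Viability by MTT reduction. IC50 values are means of triplicate experiments.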

Compound	IC50 [µM]
COc1cccc(-c2nc3sccn3c2-c2ccnc(NCCNC(=O)c3cc(N4CCOCC4)cc(C(F)(F)F)c3)n2)c1	> 10

Test system: SW-620
Assay: Anticancer activity against human SW620 cells assessed as cell growth at 10^-5 M after 48 hrs by SRB assay
Format: functional
Settings: SW-620, 48 h, read-out: Activity
How it was run: as §2

Compound	growth at 10 µM [%]
COc1cccc(-c2nc3sccn3c2-c2ccnc(NCCNC(=O)c3cc(N4CCOCC4)cc(C(F)(F)F)c3)n2)c1	109

Test system: M14
Assay: Anticancer activity against human M14 cells assessed as cell growth at 10^-5 M after 48 hrs by SRB assay
Format: functional
Settings: M14, 48 h, read-out: Activity
How it was run: as §1

Compound	growth at 10 µM [%]
COc1cccc(-c2nc3sccn3c2-c2ccnc(NCCNC(=O)c3cc(N4CCOCC4)cc(C(F)(F)F)c3)n2)c1	65.3

Test system: SNB-19
Assay: Anticancer activity against human SNB19 cells assessed as cell growth at 10^-5 M after 48 hrs by SRB assay
Format: functional
Settings: SNB-19, 48 h, read-out: Activity

Compound	growth at 10 µM [%]
COc1cccc(-c2nc3sccn3c2-c2ccnc(NCCNC(=O)c3cc(N4CCOCC4)cc(C(F)(F)F)c3)n2)c1	103

Test system: OVCAR-4
Assay: Anticancer activity against human OVCAR4 cells assessed as cell growth at 10^-5 M after 48 hrs by SRB assay
Format: functional
Settings: OVCAR-4, 48 h, read-out: Activity

Compound	growth at 10 µM [%]
COc1cccc(-c2nc3sccn3c2-c2ccnc(NCCNC(=O)c3cc(N4CCOCC4)cc(C(F)(F)F)c3)n2)c1	107
